SMILES strings stand for the structures. Where only a bound is given, the exact number is not on record here.

These results are taken from ChEMBL document CHEMBL3588845, “Protozoan Parasite Growth Inhibitors Discovered by Cross-Screening Yield Potent Scaffolds for Lead Discovery” (J Med Chem, 2015).

Series [1] relates to Trypanosoma cruzi. In words: Antiparasite activity against Trypanosoma cruzi Tulahuen expressing beta-galactosidase assessed as growth inhibition at 10 uM incubated for 96 hrs by CPRG dye based assay. The class given is functional. The note with it: read-out: GI.
Series [2] relates to Leishmania major. In words: Antiparasite activity against Leishmania major promastigotes assessed as growth inhibition incubated for 44 hrs by alamar blue dye based fluorescence assay. The series is classed as functional, organism-based. On the technique in general: The colour change of resazurin is a common sign of viable cells or microbes.
Series [3] concerns Leishmania major. The experiment in a line: Antiparasite activity against luciferase-expressing Leishmania major amastigotes isolated from infected in mouse RAW264.7 cells assessed as growth inhibition incubated for 96 hrs by luciferase reporter gene assay. The class given is functional, organism-based. As to conditions: RAW264.7, 96 h. For orientation: In a reporter assay the amount or activity of a reporter protein is the signal.

Series [4] is described as follows: Toxicity against human HepG2 cells incubated for 48 hrs by MTT assay. The note with it: read-out: TC50. The series is classed as cell-based. For orientation: Tetrazolium assays rely on reduction of a dye to a coloured formazan, in cell work by metabolically active cells.
Series [5] has as its system Plasmodium falciparum. The experiment in a line: Antiparasite activity against Plasmodium falciparum D6 assessed as growth inhibition incubated for 72 hrs by SYBR green fluorescence assay. The series is classed as functional, organism-based. As to conditions: D6, 72 h.
The subject of series [6] is Trypanosoma brucei. In words: Antiparasite activity against Trypanosoma brucei 427 assessed as growth inhibition incubated for 48 hrs by PrestoBlue based fluorescence assay. The series is classed as functional, organism-based. As to conditions: Trypanosoma brucei, 427, 48 h.
The subject of series [7] is Plasmodium falciparum. In words: Antiparasite activity against drug resistant Plasmodium falciparum W2 assessed as growth inhibition incubated for 72 hrs by SYBR green fluorescence assay. The series is classed as functional, organism-based. The note with it: W2, 72 h.
For series [8], the system named is Trypanosoma cruzi. The experiment in a line: Antiparasite activity against Trypanosoma cruzi Tulahuen expressing beta-galactosidase assessed as growth inhibition incubated for 96 hrs by CPRG dye based assay. The series is classed as functional, organism-based.
A short description of series [9]: Aqueous solubility of the compound. The series is classed as physicochemical. As to conditions: buffer. Put shortly:
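Aqueous solubility measured as thermodynamic solubility.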

Series [10] relates to Plasmodium falciparum. The experiment in a line: Antiparasite activity against drug resistant Plasmodium falciparum C235 assessed as growth inhibition incubated for 72 hrs by SYBR green fluorescence assay. As to conditions: C235, 72 h. The series is classed as functional, organism-based.
Series [11] can be described thus: Protein binding in plasma (unknown origin) assessed as fraction unbound. The class given is ADME, cell-free.
Series [12] has as its system Hepatocyte. In words: Intrinsic clearance in rat hepatocytes assessed per 10^6 cells. The series is classed as ADME, cell-based.

A word on the EC50: it is the midpoint of the concentration-response curve. Regarding `CN1CCN(S(=O)(=O)c2ccc(-c3ccc4ncnc(Nc5ccc(OCc6cccc(F)c6)c(Cl)c5)c4c3)cc2)CC1`, the inhibition of growth at 10 µM in series [1] is 60%. In addition, the EC50 in [2] was 2800 nM; in [3], 1600 nM; in series [5], 27 nM. Moreover, in series [4], the CC50 at 48 h is over 15 µM.

As for `O=S(=O)(c1ccc(-c2ccc3ncnc(Nc4ccc(OCc5ccccc5)c(Cl)c4)c3c2)cc1)N1CCOCC1`, the inhibition of growth at 10 µM in series [1] was 9.5%. Also, the EC50 in [2] is 500 nM; in series [3], over 15000 nM; in series [5] it was 260 nM; in [6], 1400 nM. Also, in [4], the CC50 at 48 h is over 15 µM.

The solubility is the dissolved amount per volume that the medium holds. As to `O=S(=O)(c1ccc(-c2ccc3nccc(Nc4ccc(OCc5ccccc5)c(Cl)c4)c3c2)cc1)N1CCOCC1`, the EC50 amounted to 110 nM in series [7]; 200 nM in series [2]; 3400 nM in series [3]; 49 µM in series [8]; 32 nM in series [5]; 54 nM in series [10]. Moreover, the EC50 in series [6] amounted to 2100 nM. In [4], the CC50 at 48 h was over 5 µM. This molecule also returned a solubility in [9] of under 1 µM. In addition, in series [11], the Fu is reported as under 1%. Also, the CLH in [12] was 13.93 µL/min.

Take `CN1CCCN(S(=O)(=O)c2ccc(-c3ccc4c(Nc5ccc(OCc6cccc(F)c6)c(Cl)c5)cnnc4c3)cc2)CC1`: the EC50 was found to be 13 nM in series [7]; 6400 nM in series [2]; 240 nM in series [3]; 49 µM in series [8]; 3 nM in [5]; 5 nM in [10]. Also, in [6], the EC50 turned out to be 210 nM. Moreover, in [4], the CC50 at 48 h was 15 µM. In addition, in series [9], the solubility is under 1 µM. The Fu in series [11] is under 1%. In [12], this molecule returned a CLH of 36.72 µL/min.
